Test results taken from publication PMC10408732 (Anesthesia and Analgesia, 2023).
Like-named read-outs stand apart in the source and are kept apart here.

Experiments:
[1] = same software; cited from earlier work
[2] = test system: oxaliplatin-induced neuropathic pain in mice; details: oxaliplatin model; cited from earlier work
mice [3] = assay: Rota-rod test; assay type: in vivo
Summary of the method: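 Rota-rod, mice n = 5/condition. Test compound 30 mg/kg, single dose (tested right after) or daily for 7 days (tested day 8); vehicle controls. Falls from the rod counted over a 30 s test, every 15 min for 1 h. Mice with <3 or >6 falls in the pretest were excluded.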

human CaV2.2 channel [4] = target: T1, human CaV2.2 channel (Homo sapiens, UniProt Q00975); assay: Whole-cell patch clamp recording of CaV2.2 channels expressed in HEK293T cells; assay type: cell-based
Summary of the method: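 Human CaV2.2 transiently expressed in HEK293T cells; whole-cell patch clamp at room temperature 24–48 h after transfection. Bath: 10 mM BaCl2, 30 mM TEA-Cl, pH 7.35. Pipette (2–3 MΩ): K-gluconate with 5 mM EGTA, pH 7.2. Ba2+ currents evoked from −80 mV by steps to −10 or −15 mV at 0.1 Hz, in the absence and presence of test compound.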

rat α7 nAChR [5] = target: T2, rat α7 nAChR (Rattus norvegicus, UniProt Q05941); assay: Two-electrode voltage clamp at rα7 nAChRs expressed in Xenopus laevis oocytes; assay type: cell-based
[6] = test system: oxaliplatin-induced neuropathic pain in mice; assay: Oxaliplatin-induced neuropathic pain, cold plate test; assay type: in vivo
Summary of the method: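 Male CD-1 mice, n = 10/condition, given oxaliplatin 2.4 mg/kg i.p. in 5% glucose, 5 days/week for 2 weeks. On day 15: baseline cold plate, then oral test compound (1, 3, 10 or 30 mg/kg, or a two-compound combination at 30 mg/kg each) in 1% carboxymethyl cellulose. Hind-paw licking latency every 15 min for 60–75 min, 30 s cutoff; mean ± SEM; 1-way ANOVA with Bonferroni.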

rat α9α10 nAChR = rat α9α10 nAChR (Rattus norvegicus, UniProt P43144+Q9JLB5); assay: Two-electrode voltage clamp at rα9α10 nAChRs expressed in Xenopus laevis oocytes; assay type: cell-based; details: for IC50: Inhibition IC50 (μM), −80 mV
mice [7] = assay: Effect on pain threshold, cold plate test; assay type: in vivo; details: acute or repeated (7 days) 30 mg/kg, P > .05 vs vehicle
mice [8] = assay: Effect on pain threshold, hot plate test; assay type: in vivo; details: acute or repeated (7 days) 30 mg/kg, P > .05 vs vehicle
human CaV2.2 channel [9] = target: T1, human CaV2.2 channel; details: cited from earlier work
rat α7 nAChR [10] = target: T2, rat α7 nAChR; details: rα7, same conditions, cited from earlier work
[11] = acute, single dose 30 mg/kg, counted every 15 min for 1 h, P > .05 vs vehicle
[12] = read-out: inhibition of ACh-evoked currents
[13] = oxaliplatin-treated mice, 30 mg/kg oral, cold plate test

T2 sequence (Q05941 23-502): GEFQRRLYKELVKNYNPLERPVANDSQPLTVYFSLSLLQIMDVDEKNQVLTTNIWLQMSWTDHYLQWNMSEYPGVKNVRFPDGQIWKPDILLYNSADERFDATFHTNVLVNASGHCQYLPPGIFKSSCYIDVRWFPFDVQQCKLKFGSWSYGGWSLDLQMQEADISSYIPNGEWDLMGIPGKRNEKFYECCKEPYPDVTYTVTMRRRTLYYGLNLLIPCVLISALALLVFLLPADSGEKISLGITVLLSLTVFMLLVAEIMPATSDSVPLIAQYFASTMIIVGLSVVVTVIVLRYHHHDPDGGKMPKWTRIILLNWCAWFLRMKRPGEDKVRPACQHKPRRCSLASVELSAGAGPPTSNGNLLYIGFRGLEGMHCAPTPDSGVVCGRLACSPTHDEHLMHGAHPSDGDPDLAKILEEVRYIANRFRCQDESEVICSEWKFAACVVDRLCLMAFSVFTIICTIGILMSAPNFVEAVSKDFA
Chain of rat α9α10 nAChR (P43144 26-479): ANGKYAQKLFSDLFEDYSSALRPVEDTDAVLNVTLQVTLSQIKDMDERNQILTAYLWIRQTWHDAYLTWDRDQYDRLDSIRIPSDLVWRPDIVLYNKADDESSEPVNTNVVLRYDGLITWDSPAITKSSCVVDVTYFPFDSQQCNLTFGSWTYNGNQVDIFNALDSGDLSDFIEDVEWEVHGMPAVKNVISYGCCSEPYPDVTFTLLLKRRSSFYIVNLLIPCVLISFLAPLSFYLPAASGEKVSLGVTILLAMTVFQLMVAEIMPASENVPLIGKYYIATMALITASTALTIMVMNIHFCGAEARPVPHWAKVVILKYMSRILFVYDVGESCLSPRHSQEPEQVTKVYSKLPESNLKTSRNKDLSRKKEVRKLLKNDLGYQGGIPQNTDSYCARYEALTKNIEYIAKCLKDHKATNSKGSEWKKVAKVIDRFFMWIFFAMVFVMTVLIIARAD
Chain of rat α9α10 nAChR (Q9JLB5 25-447): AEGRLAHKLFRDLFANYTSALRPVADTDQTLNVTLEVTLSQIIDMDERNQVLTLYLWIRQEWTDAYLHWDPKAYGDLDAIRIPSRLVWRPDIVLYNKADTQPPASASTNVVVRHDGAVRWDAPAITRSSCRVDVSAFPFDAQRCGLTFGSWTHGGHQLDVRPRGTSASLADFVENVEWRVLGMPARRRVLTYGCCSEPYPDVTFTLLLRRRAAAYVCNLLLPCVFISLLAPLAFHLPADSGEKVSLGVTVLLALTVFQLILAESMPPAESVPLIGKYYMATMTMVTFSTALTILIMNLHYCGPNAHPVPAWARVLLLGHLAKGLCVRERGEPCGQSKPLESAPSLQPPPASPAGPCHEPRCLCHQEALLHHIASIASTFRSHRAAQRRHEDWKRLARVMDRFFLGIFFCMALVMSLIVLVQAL

Compound: O=C(/C=C/c1ccco1)N1CCc2ccccc21 [DM489, (E)-3-(furan-2-yl)-1-(indolin-1-yl)prop-2-en-1-one]
- LogBBB [1]: 0.17
- active dose (antinociceptive activity) [2]: 10 mg/kg

Compound: Cc1ccc(N(C)C(=O)/C=C/c2ccco2)cc1 [DM490, (E)-3-(furan-2-yl)-N-methyl-N-(p-tolyl)acrylamide]
- endurance time (number of falls per 30 seconds) (mice [3]; [11]): did not modify the endurance time
- endurance time (number of falls per 30 seconds) (mice [3]; repeated, 30 mg/kg daily for 7 days, day 8, P > .05 vs vehicle): did not modify the endurance time
- IC50 (human CaV2.2 channel [4]): 93 ± 16 µM
- IC50 (rat α7 nAChR [5]): 15.1 ± 1.8 µM
- inhibition at 10 µM (rat α7 nAChR [5]; read-out: inhibition of ACh-evoked current amplitude): ~40%
- Inhibition nH (rat α7 nAChR [5]; rα7, agonist ACh 30 µM): < 1.5
- activity on oxaliplatin-treated animals (cold plate test) ([6]; 30 mg/kg oral, alone): without inducing any activity on oxaliplatin-treated animals
- IC50 (rat α9α10 nAChR; rα9α10, agonist ACh 10 µM): 41 ± 4 µM
- IC50 (rat α9α10 nAChR; rα9α10, agonist ACh 100 µM): 36 ± 4 µM
- inhibition at 30 µM (rat α9α10 nAChR; [12]): ~45%
- fold higher antagonist potency than that for DM497 (rat α9α10 nAChR; α9α10 nAChR): > 8 fold
- pain threshold for cold stimuli (mice [7]): did not change the pain threshold
- pain threshold for heat stimuli (mice [8]): did not change the pain threshold

Compound: Cc1ccc(NC(=O)/C=C/c2cccs2)cc1 [DM497, (E)-3-(thiophen-2-yl)-N-(p-tolyl)acrylamide]
- endurance time (number of falls per 30 seconds) (mice [3]; [11]): did not modify the endurance time
- inhibitory activity at the CaV2.2 channel (in words) (human CaV2.2 channel [4]; CaV2.2 channel): minimal effect
- inhibition at 300 µM (human CaV2.2 channel [4]; HEK-293T, read-out: inhibition of whole-cell Ba2+ currents, hCaV2.2, at 300 µM): ~20%
- EC50 (rat α7 nAChR [5]): 86 ± 10 µM
- Emax (rat α7 nAChR [5]; read-out: maximal efficacy at rα7 nAChRs): 196%
- potentiation of ACh-evoked currents (rat α7 nAChR [5]; rα7, 30 µM ACh, 100 µM compound): ~ 100%
- Potentiation nH (rat α7 nAChR [5]; rα7, agonist ACh 30 µM): ~2
- activity when administered alone (cold plate test) ([6]; mice without oxaliplatin, 10 mg/kg): without inducing any activity when administered alone
- active dose (antinociceptive activity) ([6]; oxaliplatin model, this work): 10 mg/kg
- onset of antinociceptive activity ([6]; oxaliplatin-treated mice, 10 mg/kg oral, cold plate test): 30 min
- extent of the antinociceptive effect at 30 mg/kg compared to 10 mg/kg [6, 13]: without changing the extent of the antinociceptive effect
- onset of antinociceptive activity [6, 13]: 15 min
- antinociceptive activity (licking latency, cold plate test) ([6]; oxaliplatin-treated mice, day 15, single oral 1 mg/kg): but not 1 or 3 mg/kg
- IC50 (rat α9α10 nAChR; rα9α10, agonist ACh 10 µM): 340 ± 21 µM
- IC50 (rat α9α10 nAChR; rα9α10, agonist ACh 100 µM): 369 ± 21 µM
- inhibition at 300 µM (rat α9α10 nAChR; [12]): 40%

Compound: O=C1[O][Pt]2([NH][C@@H]3CCCC[C@H]3[NH]2)[O]C1=O [Oxaliplatin, reference compound]
- IC50 (rat α7 nAChR [5]; read-out: Inhibition IC50, rα7, agonist ACh 30 µM, −80 mV): 200 µM
- IC50 (rat α7 nAChR [5]; read-out: Inhibition IC50, rα7, agonist nicotine 25 µM): 200 µM

Compound: Cc1ccc(NC(=O)/C=C/c2ccco2)cc1 [PAM-2, (E)-3-furan-2-yl-N-p-tolyl-acrylamide]
- IC50 (human CaV2.2 channel [9]): 89 µM
- LogBBB [1]: 0.09
- LogP [1]: 2.96
- IC50 (rat α7 nAChR [10]; read-out: potency at rα7 nAChRs (IC50 as printed)): 12 µM
- maximal efficacy at rα7 nAChRs (rat α7 nAChR [10]): 135% ± 4%
- active dose (antinociceptive activity) [2]: 3 mg/kg
